Data taken from publication PMC12222688 (Scientific Reports, 2025).

Molecular target: plasma kallikrein (pKal) (Homo sapiens, UniProt P03952)
Assay: cell-free fluorogenic substrate enzyme activity assay with recombinant pKal
Assay type: biochemical
In short: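 Human recombinant plasma kallikrein was dissolved in deionized water and used with its protein-specific fluorogenic substrate under cell-free conditions. Test compound, at concentrations up to 3000 µg/mL, was incubated with substrate solution for 30 min at 37 °C. Fluorescence was read on a microplate reader. Autofluorescence was subtracted, and relative fluorescence units were normalized to blank samples.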

plasma kallikrein (pKal), sequence (P03952 20-390): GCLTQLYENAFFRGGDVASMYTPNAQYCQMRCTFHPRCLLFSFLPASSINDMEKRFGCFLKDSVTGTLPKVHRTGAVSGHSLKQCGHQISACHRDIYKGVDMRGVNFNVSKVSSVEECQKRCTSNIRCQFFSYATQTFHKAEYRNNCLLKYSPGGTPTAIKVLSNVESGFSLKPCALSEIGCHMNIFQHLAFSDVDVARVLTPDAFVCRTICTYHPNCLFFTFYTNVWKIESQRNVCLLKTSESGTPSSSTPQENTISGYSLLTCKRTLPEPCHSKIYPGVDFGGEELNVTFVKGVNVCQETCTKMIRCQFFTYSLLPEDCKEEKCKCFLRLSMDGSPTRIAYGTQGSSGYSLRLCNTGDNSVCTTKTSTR
plasma kallikrein (pKal), sequence (P03952 391-638): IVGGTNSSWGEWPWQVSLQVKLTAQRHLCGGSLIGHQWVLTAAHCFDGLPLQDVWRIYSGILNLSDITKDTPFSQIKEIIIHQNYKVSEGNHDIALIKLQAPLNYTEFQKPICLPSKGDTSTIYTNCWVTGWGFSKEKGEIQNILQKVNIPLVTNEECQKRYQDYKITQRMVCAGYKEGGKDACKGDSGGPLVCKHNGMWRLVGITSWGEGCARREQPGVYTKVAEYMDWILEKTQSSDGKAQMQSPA

C[C@@H]1O[C@@H](O[C@@H]2[C@@H](O)[C@H](OCCc3ccc(O)c(O)c3)O[C@H](CO)[C@H]2OC(=O)/C=C/c2ccc(O)c(O)c2)[C@H](O)[C@H](O)[C@H]1O [acteoside]
IC50: 313 µM
